According to ChEMBL document CHEMBL1135602 (J Med Chem, 2002):

How the values were obtained:
[1] = biological target: Bifunctional dihydrofolate reductase-thymidylate synthase (Plasmodium falciparum K1, UniProt P13922, S108N); experiment: Inhibition of the S108N mutant of dihydrofolate reductase (DHFR)
How it was run: (§1)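 Assay at 25 °C: 50 mM TES pH 7.0, 75 mM β-mercaptoethanol, 1 mg/mL BSA, 100 µM H2folate and 100 µM NADPH. NADPH oxidation followed at 340 nm. Ki derived from IC50 as Ki(1+[S]/Km), assuming competitive inhibition.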

Plasmodium falciparum [2] = experiment: In vitro antiplasmodial activity (IC50) against Plasmodium falciparum wtTM4/8.2; format: functional, organism-based
[3] = biological target: Bifunctional dihydrofolate reductase-thymidylate synthase (Plasmodium falciparum K1) (UniProt P13922); experiment: Inhibition of mutant C59R+S108N dihydrofolate reductase (DHFR) relative to Pyr
[4] = biological target: Bifunctional dihydrofolate reductase-thymidylate synthase (Plasmodium falciparum K1) (UniProt P13922); experiment: Inhibition of mutant S108N dihydrofolate reductase (DHFR) relative to Pyr
[5] = biological target: Bifunctional dihydrofolate reductase-thymidylate synthase (Plasmodium falciparum K1) (UniProt P13922); experiment: Inhibition of Plasmodium falciparum wild-type dihydrofolate reductase (DHFR) relative to Pyrimethamine.
[6] = tested on: Bifunctional dihydrofolate reductase-thymidylate synthase (Plasmodium falciparum K1), P13922 [UNDEFINED MUTATION]; experiment: Ratio of Inhibition of the C59R+S108N mutant of dihydrofolate reductase (DHFR) to inhibition of wild type dihydrofolate reductase.
[7] = biological target: Bifunctional dihydrofolate reductase-thymidylate synthase (Plasmodium falciparum K1, UniProt P13922); experiment: Inhibition of the C59R+S108N mutant of dihydrofolate reductase (DHFR); how it was run: as §1
Plasmodium falciparum [8] = experiment: IC50 ratio against Plasmodium falciparum K1CB1/TM4; format: functional
[9] = tested on: Bifunctional dihydrofolate reductase-thymidylate synthase (Plasmodium falciparum K1), P13922 [UNDEFINED MUTATION]; experiment: Ratio of Inhibition of the S108N mutant of dihydrofolate reductase (DHFR) to inhibition of wild type dihydrofolate reductase.
BC = experiment: Cytotoxicity against human breast cancer cells.; format: functional, cell-based
Plasmodium falciparum [10] = experiment: Safety ratio as cytotoxicity in vero cells relative to IC50 TM4; format: functional
KB = experiment: Cytotoxicity against human epidermoid carcinoma KB cell.; format: functional, cell-based
Vero = experiment: Cytotoxicity by the selective inhibition against African green monkey kidney […] (vero cells).; format: functional, cell-based; conditions: Chlorocebus sabaeus
[11] = Safety ratio is cytotoxicity to BC cells/IC50 TM4.; format: toxicity, cell-based; conditions: human, BC cells (breast cancer); read-out: Safety ratio
How it was run: (§2)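 Ratio of the cytotoxicity IC50 (KB or BC cells, Skehan protocol) to the antiplasmodial IC50 against TM4/8.2 (wild-type DHFR). […] Label was added after 24 h and cultures ran a further 18-24 h.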

Plasmodium falciparum [12] = experiment: In vitro relative antiplasmodial activity (IC50) compared to Pyr against Plasmodium falciparum TM4/8.2 wild-type; format: functional
[13] = biological target: Bifunctional dihydrofolate reductase-thymidylate synthase (Plasmodium falciparum K1) (UniProt P13922); experiment: Inhibition of the wild-type dihydrofolate reductase (DHFR) relative to Pyr.
How it was run: (§3)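 Assayed at 25 °C in 50 mM TES pH 7.0, 75 mM β-mercaptoethanol, 1 mg/mL BSA, with 100 µM H2folate and 100 µM NADPH. A340 was followed. Ki was derived from IC50 = Ki(1+[S]/Km), assuming competitive inhibition.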

[14] = Safety ratio is cytotoxicity to KB cells/IC50 TM4.; format: toxicity, cell-based; conditions: human, KB cells (epidermoid carcinoma); read-out: Safety ratio; how it was run: as §2
[15] = Safety ratio is cytotoxicity to BC cells/IC50 K1.; format: toxicity, cell-based; conditions: human, BC cells (breast cancer); read-out: Safety ratio
How it was run: (§4)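 Ratio of the cytotoxicity IC50 (vero, KB or BC cells, Skehan protocol) to the antiplasmodial IC50 against K1CB1 (C59R+S108N DHFR). […] Label was added at 24 h and cultures ran a further 18-24 h. Final DMSO was 0.1%.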

[16] = Safety ratio is cytotoxicity to KB cells/IC50 K1.; format: toxicity, cell-based; conditions: human, KB cells (epidermoid carcinoma); read-out: Safety ratio; how it was run: as §4
[17] = Safety ratio is cytotoxicity to vero cells/IC50 K1.; format: toxicity, cell-based; conditions: monkey, read-out: Safety ratio; how it was run: as §4
Plasmodium falciparum [18] = experiment: Relative antiplasmodial activity (IC50) compared to Pyr against Plasmodium falciparum K1CB1 DHFR double-mutant (C59R/S108N); format: functional
[19] = biological target: Bifunctional dihydrofolate reductase-thymidylate synthase (Plasmodium falciparum K1) (UniProt P13922); experiment: Inhibition of the S108N mutant of dihydrofolate reductase (DHFR) relative to Pyr.; how it was run: as §3
[20] = biological target: Bifunctional dihydrofolate reductase-thymidylate synthase (Plasmodium falciparum K1) (UniProt P13922); experiment: Inhibition of the C59R+S108N mutant of dihydrofolate reductase (DHFR) relative to Pyr.; how it was run: as §3

Chain of Bifunctional dihydrofolate reductase-thymidylate synthase (Plasmodium falciparum K1), P13922 [UNDEFINED MUTATION] (P13922 whole entry, looked up, stated change not applied): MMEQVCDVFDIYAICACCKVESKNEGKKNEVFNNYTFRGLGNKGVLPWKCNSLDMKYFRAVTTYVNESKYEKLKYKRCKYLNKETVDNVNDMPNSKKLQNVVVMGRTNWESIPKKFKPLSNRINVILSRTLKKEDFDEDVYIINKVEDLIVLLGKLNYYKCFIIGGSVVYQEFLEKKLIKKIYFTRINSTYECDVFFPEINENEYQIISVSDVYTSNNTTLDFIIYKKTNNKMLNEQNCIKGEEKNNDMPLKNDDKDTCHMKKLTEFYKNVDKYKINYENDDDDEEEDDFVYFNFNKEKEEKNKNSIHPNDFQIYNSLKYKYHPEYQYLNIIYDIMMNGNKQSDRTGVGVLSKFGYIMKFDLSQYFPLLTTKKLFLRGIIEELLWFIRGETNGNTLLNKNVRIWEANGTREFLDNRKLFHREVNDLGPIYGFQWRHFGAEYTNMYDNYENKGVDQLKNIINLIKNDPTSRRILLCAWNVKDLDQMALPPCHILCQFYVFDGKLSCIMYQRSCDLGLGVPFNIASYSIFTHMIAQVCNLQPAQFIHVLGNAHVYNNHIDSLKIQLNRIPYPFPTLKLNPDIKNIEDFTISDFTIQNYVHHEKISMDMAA
Chain of Bifunctional dihydrofolate reductase-thymidylate synthase (Plasmodium falciparum K1, UniProt P13922, S108N) (P13922 whole entry, looked up, stated change not applied): as above
Chain of Bifunctional dihydrofolate reductase-thymidylate synthase (Plasmodium falciparum K1) (P13922 whole entry, looked up): as the sequence (P13922 whole entry, looked up, stated change not applied) above
Chain of Bifunctional dihydrofolate reductase-thymidylate synthase (Plasmodium falciparum K1, UniProt P13922) (P13922 whole entry): as the sequence (P13922 whole entry, looked up, stated change not applied) above

| SMILES | Ki [1] | IC50 (Plasmodium falciparum [2]) | Relative activity [3] | Relative activity [4] | Relative activity [5] | Ratio [6] | Ki [7] | Ratio (Plasmodium falciparum [8]) | Ratio [9] | further results |
| --- | --- | --- | --- | --- | --- | --- | --- | --- | --- | --- |
| COC(=O)CCCc1nc(N)nc(N)c1-c1ccccc1 | 1.8 nM | 400 nM | 0.1 | 0.06 | 1 | 9.2 | 5.5 nM | 78.3 | 0.06 | – |
| CCc1nc(N)nc(N)c1-c1ccccc1 | 4.5 nM | 700 nM | – | – | – | 3.8 | 8.7 nM | 4.7 | 2 | IC50 (BC): > 500000 nM; Safety ratio (Plasmodium falciparum [10]): 444; IC50 (KB): > 500000 nM; IC50 (Vero): 320000 nM; selectivity ratio [11]: > 714; Relative activity (Plasmodium falciparum [12]): 8.7; Relative activity [13]: 3.8; selectivity ratio [14]: > 714; selectivity ratio [15]: > 151; selectivity ratio [16]: > 151; selectivity ratio [17]: 96; Relative activity (Plasmodium falciparum [18]): 0.1; Relative activity [19]: 0.2 |
| CCc1nc(N)nc(N)c1-c1ccc(Cl)c(Cl)c1 [ETOPRINE] | 9 nM | 60 nM | 0.2 | 0.3 | 1.7 | 12.6 | 12.6 nM | 290 | 9 | – |
| CCc1nc(N)nc(N)c1-c1ccc(-c2ccccc2)cc1 | 421 nM | 13100 nM | – | – | – | 3.9 | 730 nM | 0.3 | 2.2 | Relative activity [20]: 13.5; Relative activity (Plasmodium falciparum [12]): 163.8; Relative activity [13]: 313; Relative activity (Plasmodium falciparum [18]): 0.1; Relative activity [19]: 14.7 |
| COc1cc(COc2ccc(Cc3cnc(N)nc3N)cc2)cc(OC)c1OC | – | 700 nM | – | – | – | – | – | – | – | IC50 (BC): > 250000 nM; IC50 (KB): > 250000 nM; IC50 (Vero): > 250000 nM |
| CCOc1c(Br)cc(-c2c(N)nc(N)nc2CC)cc1Br | 415 nM | 3700 nM | 9.9 | 14.5 | 11.7 | 76.3 | 535 nM | 4.7 | 59.3 | – |
| Nc1nc(N)c(-c2ccc(Cl)cc2)c(CCCc2ccccc2)n1 | 13.9 nM | 50 nM | 0.4 | 0.5 | 1.2 | 33.3 | 23.3 nM | 212 | 19.9 | – |
| Nc1ncc(-c2ccccc2)c(N)n1 | 81 nM | 20900 nM | 1.4 | 2.8 | 69.8 | 1.8 | 76.2 nM | 0.9 | 1.9 | – |
| CCc1nc(N)nc(N)c1-c1cccc(Cl)c1 | 1.6 nM | 400 nM | […] | […] | […] | – | […] | […] | – | IC50 (BC): 25000 nM; Safety ratio (Plasmodium falciparum [10]): […]; IC50 (KB): 46000 nM; IC50 (Vero): 7000 nM; selectivity ratio [14]: […]; selectivity ratio [16]: […]; selectivity ratio [17]: […] |
| CCc1nc(N)nc(N)c1-c1ccc(Cl)cc1 [PYRIMETHAMINE] | – | 80 nM | – | – | – | – | – | – | – | IC50 (BC): > 250000 nM; IC50 (KB): 109000 nM |
| Cc1nc(N)nc(N)c1-c1cccc(Cl)c1 | 3.2 nM | 2400 nM | – | – | 3.2 | 1.6 | 3.1 nM | 2 | 1.7 | – |
| Cc1nc(N)nc(N)c1-c1ccccc1 | 25.6 nM | 7400 nM | 0.7 | 0.9 | 18.2 | 3.4 | 36.7 nM | 4.2 | 2.3 | – |
| Nc1ncc(-c2ccc(Cl)cc2)c(N)n1 | 369 nM | 2300 nM | 10.3 | 12.9 | 4 | 232 | 556 nM | 11.4 | 154 | – |
| COc1cc(Cc2cnc(N)nc2N)cc(OC)c1OC [TRIMETHOPRIM] | – | – | – | – | – | – | – | – | – | IC50 (BC): > 250000 nM; IC50 (KB): > 250000 nM; IC50 (Vero): > 50000 nM |
| COC(=O)CCCc1nc(N)nc(N)c1-c1cccc(Cl)c1 | 1.7 nM | 800 nM | – | – | 0.8 | 5.6 | 2.8 nM | 45.4 | 3.4 | – |
| CCc1nc(N)nc(N)c1-c1ccc(Cl)cc1Cl | 1170 nM | 11300 nM | 21.2 | 41 | 21 | 90.6 | 1140 nM | 2 | 93.1 | – |
| Nc1ncc(-c2cccc(Cl)c2)c(N)n1 | 26.3 nM | 6000 nM | – | – | 10.5 | 5 | 31.6 nM | 1.5 | 4.2 | – |
| Cc1nc(N)nc(N)c1-c1ccc(Cl)cc1 | 104 nM | 500 nM | 2.6 | 3.6 | 3.3 | 71 | 142 nM | 120.2 | 51.8 | – |
| CCc1nc(N)nc(N)c1-c1ccc(C)cc1 | 10.6 nM | 100 nM | – | – | – | 36.8 | 14.7 nM | 127 | 26.5 | Relative activity [20]: 0.3; Relative activity (Plasmodium falciparum [12]): 1.2; Relative activity [13]: 0.7; Relative activity (Plasmodium falciparum [18]): 0.4; Relative activity [19]: 0.4 |
| COc1cc(Cc2cnc(N)nc2N)cc(OC)c1OCc1ccccc1 | 61.9 nM | 4200 nM | – | – | – | – | 71.9 nM | 7.1 | – | – |
| CCc1nc(N)nc(N)c1-c1ccc(OCc2ccc(Cl)cc2Cl)c(OC)c1 | – | 3700 nM | – | – | – | – | – | – | – | – |
| CCCCOc1cc(Cc2cnc(N)nc2N)ccc1OCc1cc(OC)c(OC)c(OC)c1 | – | 440 nM | – | – | – | – | – | – | – | IC50 (KB): > 50000 nM; IC50 (Vero): > 50000 nM |
| COC(=O)CCCc1nc(N)nc(N)c1-c1ccc(Cl)cc1 | 16.9 nM | 40 nM | 0.5 | 0.6 | 0.5 | 91.3 | 27.4 nM | 557.5 | 56.3 | – |
| CCc1nc(N)nc(N)c1-c1ccc(OC)cc1 | 39 nM | 300 nM | – | – | – | 95.6 | 86 nM | >84 | 43.3 | Relative activity [20]: 1.6; Relative activity (Plasmodium falciparum [12]): 3.8; Relative activity [13]: 1.5; Relative activity (Plasmodium falciparum [18]): >0.8; Relative activity [19]: 1.4 |
| CCOc1cc(Cc2cnc(N)nc2N)ccc1OCc1ccccc1 | – | 500 nM | – | – | – | – | – | – | – | IC50 (BC): 100000 nM; IC50 (KB): 47000 nM; IC50 (Vero): > 250000 nM |
| CCc1nc(N)nc(N)c1-c1ccc2c(c1)OCO2 | 17.2 nM | 400 nM | 0.6 | 0.6 | 1.8 | 31.5 | 34.6 nM | 53.8 | 15.6 | – |
| Nc1nc(N)c(-c2cccc(Cl)c2)c(CCCc2ccccc2)n1 | 3 nM | 700 nM | – | – | 2 | 3.5 | 4.2 nM | 4.3 | 2.5 | – |
